In the library only some 3.3% were active in any assay of this set; here they are far more common.
STAT3 act-1 – IL-6 driven STAT3 reporter potentiators, primary screen, U3A cells, luciferase, luminescence, MLSCN library; actives 0.91% (n = 190,000); IL-6 STAT3-luciferase reporter; 100% = signal with IL-6 EC80 alone; activation (% of control), % at 5.6 µM; AID 871, 2007;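 active = activation above the screen-wide mean of compound activation plus 3 SD, cut at about 130% in these data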;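 also: 0% = background luminescence of wells with medium and substrate only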
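System – human U3A cells carrying STAT3-luciferase construct · Probe or stimulus – Interleukin-6, 33 ng/mL · Schedule – compound 1 h, then IL-6 6 h at 37 °C · Signal – luminescence from STAT3-driven luciferase reporter · Evaluation – percent of IL-6-only median luminescence · Benchmarks – IL-6-only high control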
AHR act – AHR activators, primary screen, cell-based, luminescence, luciferase reporter, human | actives 2.5% (n = 320,000) | activation, % at 5 µM | AHR-responsive luciferase reporter cells; in the data active = activation above about 47%;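 also: 0% = vehicle wells and 100% = reference agonist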
GAA850 FXN act – FXN promoter activators, primary screen, cell-based, luciferase luminescence, HEK293 lucGAA850; actives 0.56% (n = 360,000); HEK293 lucGAA850 FXN promoter luciferase reporter, 24 h; percent of 10 µM SAHA response; activation, % at 6 µM;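 active = activation above the average of all compounds screened plus 3 SD, cutoff fixed separately per campaign, cut at about 7.5% in these data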;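 also: 0% = DMSO wells and 100% = 10 µM SAHA wells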
ABCB6 inh 2 – ABCB6 transporter inhibitors, primary screen, K562-ABCB6 cells, flow cytometry, MLPCN library. ATP-binding cassette sub-family B member 6 (Homo sapiens), Q9NP58. K562-ABCB6 porphyrin accumulation, 1 h; active compounds read low. fluorescence ratio to DMSO, % at 10 µM. actives 0.19% (n = 360,000). AID 602162, 2011;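 active = fluorescence ratio to DMSO below 75%, the collection mean minus 3 SD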;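 also: signal is porphyrin accumulated inside mitochondria; 100% equals median channel fluorescence of DMSO control wells; lower ratio means ABCB6 inhibition with less porphyrin fluorescence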
Target sequence (Q9NP58 whole entry, looked up): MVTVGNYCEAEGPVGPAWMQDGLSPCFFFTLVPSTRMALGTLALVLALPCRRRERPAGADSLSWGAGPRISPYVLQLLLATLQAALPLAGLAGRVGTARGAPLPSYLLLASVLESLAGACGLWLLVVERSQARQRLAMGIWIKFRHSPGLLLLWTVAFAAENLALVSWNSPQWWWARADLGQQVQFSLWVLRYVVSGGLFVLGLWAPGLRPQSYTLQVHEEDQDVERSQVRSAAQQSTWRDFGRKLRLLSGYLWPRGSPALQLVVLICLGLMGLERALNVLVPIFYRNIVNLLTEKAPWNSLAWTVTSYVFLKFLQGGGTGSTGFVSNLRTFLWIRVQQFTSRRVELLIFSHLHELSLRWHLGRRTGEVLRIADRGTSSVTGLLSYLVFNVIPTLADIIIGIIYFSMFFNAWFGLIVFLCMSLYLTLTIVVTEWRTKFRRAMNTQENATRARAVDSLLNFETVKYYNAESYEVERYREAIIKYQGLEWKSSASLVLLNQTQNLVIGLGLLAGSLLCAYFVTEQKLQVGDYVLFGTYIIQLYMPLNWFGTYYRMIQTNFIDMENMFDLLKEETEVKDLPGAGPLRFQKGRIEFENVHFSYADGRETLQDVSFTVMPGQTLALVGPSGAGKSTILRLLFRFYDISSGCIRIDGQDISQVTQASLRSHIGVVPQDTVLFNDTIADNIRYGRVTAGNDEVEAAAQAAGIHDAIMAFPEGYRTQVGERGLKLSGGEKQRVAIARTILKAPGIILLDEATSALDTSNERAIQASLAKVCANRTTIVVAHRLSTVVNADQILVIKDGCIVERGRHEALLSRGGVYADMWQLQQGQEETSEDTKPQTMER
STAT3 act-2 – STAT3 reporter potentiators, retest of hits, confirmation, U3A cells, luciferase, luminescence; shares compounds with STAT3 act-1; actives 64% (n = 1,200); potentiation (% of control), % at 5.7 µM; IL-6 potentiation; U3A cells lack STAT1; 100 means same as IL-6 alone;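 active = percent activation of the STAT3 luciferase reporter above a set limit taken from the earlier primary screen, cut at about 130% in these data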;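 also: 0% = background signal of medium plus substrate and 100% = median of IL-6 with DMSO wells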
NFkB act STAT3ct – NF-kB reporter activators in human cells, counter-screen for STAT3 activator project; shares compounds with STAT3 act-1; NF-kappaB reporter activation; activation (% of control), % at 5.7 µM; actives 11% (n = 1,200); in the data active = activation above about 120%;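 also: reporter induced by TNF-alpha stimulation; 100% = median of stimulated DMSO wells and 0% = no signal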
STAT1 act – STAT1 reporter activators, IFN-gamma induced, counter-screen for STAT3 activator project, cell-based, NIH 3T3, luciferase luminescence; shares compounds with STAT3 act-1; NIH 3T3 STAT1-luciferase reporter; activation (% of control), % at 5.7 µM; actives 13% (n = 1,200);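 active = activation above the solvent-only control well mean plus 3 SD, set per screening run, cut at about 120% in these data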;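 also: 100% = IFN-gamma with DMSO median signal so 100% means no change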
Numbers without * were called inactive; . = no result given.

SMILES | STAT3 act-1 | AHR act | GAA850 FXN act | ABCB6 inh 2 | STAT3 act-2 | NFkB act STAT3ct | STAT1 act
O=C(Nc1nccs1)c1c(O)c2cccc3c2n(c1=O)CCC3 | 153.6* | 29.3 | . | . | 167.4* | 98.8 | 98.2
COc1cc(/C=C2\C=CC(=O)O2)cc(OC)c1 | . | -0.8 | 0.0 | 113.0 | . | . | .
Cn1c(C(C#N)C(=O)c2ccco2)nc2ccccc21 (stereo not drawn) | 135.9* | 76.8* | 5.6 | 92.0 | 136.1* | 111.2 | 124.4*
O=C(Nc1ccccn1)c1c(O)c2cccc3c2n(c1=O)CCC3 | 157.2* | 27.1 | 0.0 | 95.0 | 146.1* | 104.3 | 99.1
O=C(O)c1cc([N+](=O)[O-])ccc1NCc1cccnc1 | . | -0.2 | 3.0 | 97.0 | . | . | .
O=C(NCc1cccs1)c1csc([C@@H]2O[C@H](CO)[C@H](O)[C@H](O)[C@H]2O)n1 | . | . | 1.9 | 102.0 | . | . | .
CCc1ccc2c(c1)C(=O)c1ccccc1C2=O | 141.6* | 42.6 | 7.5 | 108.0 | 151.4* | 130.7* | 165.3*
O=S(=O)(Nc1cc(Sc2cccc3cccnc23)c(O)c2ccccc12)c1ccccc1 | 176.3* | . | . | . | 148.2* | 128.1* | 128.4*
O=C(c1ccco1)[C@@H]1[C@@H]2C(=O)N(c3ccc(Br)cc3)C(=O)[C@@H]2C2c3ccccc3C=CN21 (stereo partly drawn) | 141.5* | . | 2.0 | 96.0 | 124.8 | 106.5 | 105.8
CN(C)S(=O)(=O)c1ccc(C(=O)Oc2cc(=O)[nH]c3ccccc23)cc1 | 154.2* | 16.3 | -0.2 | 92.0 | 123.8 | 100.5 | 97.8
CS(=O)(=O)c1ccc(-c2cccc(NC(=O)c3ccc4c(c3)OCO4)c2)nn1 | . | . | -0.4 | 98.0 | . | . | .
CCOC(=O)c1[nH]c2ccccc2c1NC(=O)c1ccc(S(=O)(=O)N(C)C)cc1 | 112.4 | 10.8 | -2.3 | 102.0 | . | . | .
Cc1ccc(C(=O)Nc2ccc(C(=O)N/N=C/c3c[nH]c4ccccc34)cc2)cc1 | 147.7* | 20.5 | -0.6 | 98.0 | 122.1 | 96.8 | 97.8
O=C(NCc1ccccc1)c1nccnc1CO | . | 0.5 | 3.1 | 99.0 | . | . | .
COc1ccc(NC(=O)C2Cc3c(-c4ccc5c(c4)OCO5)ccnc3O2)cc1OC (stereo not drawn) | . | . | -3.5 | 100.0 | . | . | .
O=C(Nc1ccc(CSc2ccccc2)cc1)c1ccco1 | . | -2.2 | 7.5 | 101.0 | . | . | .
N/C(=N\OC(=O)c1cc(Br)ccc1Cl)c1cccnc1 | 137.8* | 25.2 | 1.4 | 90.0 | 132.2 | 112.8 | 113.4
c1ccc2c(c1)ncc1cccn12 | 143.3* | 11.2 | 1.0 | 102.0 | 138.1* | 98.4 | 89.7
CCOc1ccc(/C=N/Nc2ccccn2)cc1OC | 108.3 | 38.0 | 6.1 | 99.0 | . | . | .
COc1ccc(-c2noc(CCC(=O)N3CCN(c4cccc(F)c4)CC3)n2)cc1 | . | . | 2.7 | 97.0 | . | . | .
O=C(Nc1ccc2snnc2c1)N1CCOCC1 | 103.2 | 3.4 | 2.4 | 102.0 | . | . | .
CCOC(=O)c1nc2ccccc2s1 | 146.3* | 15.5 | 2.6 | 95.0 | 146.7* | 116.5 | 133.5*
[O-]/C(=C(\C(=S)Nc1cccc2ccccc12)[n+]1ccccc1)c1cccs1 | 143.1* | 36.1 | 0.1 | 106.0 | 136.3* | 105.7 | 91.8
O=C(NCCSc1c[nH]c2ccccc12)c1ccco1 | 139.9* | 9.3 | 1.8 | 92.0 | 121.2 | 110.1 | 133.3*
O=c1[nH]nc(Cc2ncc(C(F)(F)F)cc2Cl)c2ccccc12 | . | 2.2 | 0.9 | 99.0 | . | . | .
SMILES | STAT3 act-1 | AHR act | GAA850 FXN act | ABCB6 inh 2 | STAT3 act-2 | NFkB act STAT3ct | STAT1 act
Nn1c(-c2ccccc2)cc(-c2ccccc2)cc1=O | . | 8.5 | 2.6 | 91.0 | . | . | .
Cc1ccc(-c2cc(-c3ccccc3[N+](=O)[O-])[nH]n2)c(O)c1 | 141.7* | 59.6* | 1.6 | 102.0 | 135.7* | 131.1* | 94.5
C[C@@H](CO)NC(=O)[C@H]1O[C@@H](n2cnc3c(N)ncnc32)[C@H](O)[C@@H]1O | . | . | . | 100 | . | . | .
Cc1csc(NC(=O)Cc2coc3cc(C)c(C(C)C)cc23)n1 | 137.2* | 2.3 | -6.6 | 97.0 | 125.3 | 98.5 | 96.1
O=C(/C=C/c1ccc([N+](=O)[O-])cc1)c1cccs1 | . | -0.2 | 0.2 | 87.0 | . | . | .
NC(=O)c1nc2c([nH]c1=O)CCCC2 | . | . | 0.8 | 95.0 | . | . | .
Cn1/c(=N/N=C/c2ccc(Cl)c([N+](=O)[O-])c2)sc2ccccc21 | 156.4* | 36.2 | -0.4 | 89.0 | 148.4* | 108.2 | 112.7
CC12CCC(=O)C=C1CCC1C2C(O)CC2(C)C1CCC2(O)C(=O)COC(=O)CCC1CCCC1 (stereo not drawn) | . | . | 4.0 | 100.0 | . | . | .
COc1ccc(-c2noc(C3CCCN(C(=O)Nc4ccccc4F)C3)n2)cc1 (stereo not drawn) | 92.6 | 5.9 | 2.2 | 92.0 | . | . | .
O=C(CSc1nccc(=O)[nH]1)Nc1ccc(Oc2ccccc2)cc1 | . | 0.8 | 0.5 | 97.0 | . | . | .
COc1ccc(CN2CCN(S(=O)(=O)c3ccc(C)cc3)CC2)cc1Br | 144.1* | -0.2 | 1.2 | 98.0 | 136.7* | 108.3 | 106.7
CC(C)CN1CCN(C(=O)CCc2nnc(Cc3c[nH]c4ccccc34)o2)[C@@H](C)C1=O | . | . | 1.9 | 104.0 | . | . | .
O=C(N/N=C/c1ccc(O)cc1)c1[nH]c2ccc(Br)cc2c1-c1ccccc1 | 142.6* | -1.8 | -0.8 | 102.0 | 112.0 | 164.8* | 117.1
C#CCn1c(=NC(=O)c2ccc(S(=O)(=O)N3CCc4ccccc4C3)cc2)sc2cc(S(N)(=O)=O)ccc21 | 143.9* | 0.5 | -0.2 | 96.0 | 138.0* | 113.1 | 102.5
COc1cccc(-c2nnc3n2N=C(C(C)(C)C)CS3)c1 | 204.4* | 4.1 | -8.7 | 98.0 | 184.3* | 34.1 | 111.1
COc1ccccc1N=C(C)C1=C(O)CC(c2ccccc2)CC1=O (stereo not drawn) | 147.8* | 2.6 | -0.7 | 100.0 | 108.2 | 140.5* | 104.7
CC(C)C(=O)N1CCN(c2ccccc2NC(=O)c2ccc(C#N)cc2F)CC1 | 136.7* | 32.2 | 0.9 | 98.0 | 138.5* | 119.0 | 110.8
Cc1ccc(C2=Nc3ccccc3NC(C)(c3ccc(C)o3)C2)o1 (stereo not drawn) | 138.0* | 41.1 | 1.7 | 115.0 | 126.1 | 110.3 | 106.7
O=C1C(C=NCc2ccco2)=C(O)c2ccccc21 | 141.4* | 24.9 | 7.1 | 98.0 | 186.8* | 134.9* | 164.4*

High-throughput results: PubChem, several laboratories
